According to ChEMBL document CHEMBL1177892, “Synthesis, anti-inflammatory and ulcerogenicity studies of some substituted pyrimido[1,6-a]azepine derivatives” (Eur J Med Chem, 2010):

Columns and labels:
Rattus norvegicus [1] = assay: Antiinflammatory activity in albino rat assessed as inhibition of carrageenan-induced paw oedema at […], ip administered 1 hr before carrageenan challenge measured after 3 hrs relative to control; type: functional; parameters: scale not given: the % may be the effect or the level left; conditions: in the assay text read “relative to diclofenac sodium” for “relative to control”
Outline: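 Albino rats of both sexes (120–150 g) were pre-hydrated with 3 ml water/rat by gastric tube. Oedema was induced by s.c. sub-plantar injection of 1% carrageenan gel into the right hind paw. Right and left paw dorso-ventral thickness was read with dial calipers at 1, 2 and 3 h. Inhibition % = (1 − Lt/Lc) × 100, using mean paw-thickness increase of treated versus control rats.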

Rattus norvegicus [2] = assay: Toxicity in albino rat at 20 mg/kg assessed as ulcerogenicity; conditions: in vivo
Rattus norvegicus [3] = assay: Antiinflammatory activity in ip dosed albino rat assessed as inhibition of carrageenan-induced paw oedema administered 1 hr before carrageenan challenge measured after 3 hrs relative to control; type: functional, organism-based
Outline: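 Carrageenan paw-oedema model in albino rats of both sexes (120–150 g), water-loaded with 3 ml by gastric tube. […] was calculated from doses of […], with paw-thickness inhibition read 3 h after sub-plantar injection of 1% carrageenan. Inhibition % = (1 − Lt/Lc) × 100.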

Rattus norvegicus [4] = assay: Toxicity in albino rat at 20 mg/kg assessed as ulcer index; conditions: in vivo

SMILES	Activity (Rattus norvegicus [1]) [%]	Activity (Rattus norvegicus [2]) [%]	ED50 (Rattus norvegicus [3]) [µmol/kg]	UI (Rattus norvegicus [4])
N#CC1=C(NCN2CCOCC2)N(c2ccccc2)C(=O)N2CCCCC(N3CCCC3)C12 (stereo not drawn)	50.68	–	–	–
N#CC1=C(NCC(=O)N2CCCCC2)N(c2ccccc2)C(=O)N2CCCCC(N3CCCC3)C12 (stereo not drawn)	61.07	–	–	–
N#CC1=C(/N=C/Nc2ccccc2)N(c2ccccc2)C(=O)N2CCCCC(N3CCCC3)C12 (stereo not drawn)	90.52	–	–	–
COc1ccc(N/C=N/C2=C(C#N)C3C(N4CCCC4)CCCCN3C(=O)N2c2ccccc2)cc1 (stereo not drawn)	57.3	–	–	–
N#CC1=C(NCC(=O)N2CCOCC2)N(c2ccccc2)C(=O)N2CCCCC(N3CCCC3)C12 (stereo not drawn)	83.9	–	–	–
N#CC1=C(NCC(=O)O)N(c2ccccc2)C(=O)N2CCCCC(N3CCCC3)C12 (stereo not drawn)	101.82	4	10.3	5.4
COC(=O)C(=O)NC1=C(C#N)C2C(N3CCCC3)CCCCN2C(=O)N1c1ccccc1 (stereo not drawn)	100.79	1	10.6	2.2
N#CC1=C(N)N(c2ccccc2)C(=O)N2CCCCC(N3CCCC3)C12 (stereo not drawn)	102.85	–	6.61	–
N#CC1=C(NCN2CCCC2)N(c2ccccc2)C(=O)N2CCCCC(N3CCCC3)C12 (stereo not drawn)	40.29	–	–	–
N#CC1=C(NCN2CCCCC2)N(c2ccccc2)C(=O)N2CCCCC(N3CCCC3)C12 (stereo not drawn)	48.05	–	–	–
COc1ccc(/C=N/C2=C(C#N)C3C(N4CCCC4)CCCCN3C(=O)N2c2ccccc2)cc1 (stereo not drawn)	85.91	–	–	–
N#Cc1c2n(c(=O)n(-c3ccccc3)c1=N)CCCCC2N1CCCC1 (stereo not drawn)	106.62	–	8.5	–
N#CC1=C(/N=C/c2ccc([N+](=O)[O-])cc2)N(c2ccccc2)C(=O)N2CCCCC(N3CCCC3)C12 (stereo not drawn)	104.68	2	7.14	3.6
N#CC1=C(NCC(=O)N2CCCC2)N(c2ccccc2)C(=O)N2CCCCC(N3CCCC3)C12 (stereo not drawn)	63.93	–	–	–
N#CC1=C(NC(=O)c2ccccc2O)N(c2ccccc2)C(=O)N2CCCCC(N3CCCC3)C12 (stereo not drawn)	74.65	–	–	–
N#CC1=C(/N=C/Nc2ccc([N+](=O)[O-])cc2)N(c2ccccc2)C(=O)N2CCCCC(N3CCCC3)C12 (stereo not drawn)	97.71	3	–	4.8
N#CC1=C(/N=C/c2ccccc2)N(c2ccccc2)C(=O)N2CCCCC(N3CCCC3)C12 (stereo not drawn)	95.9	–	–	–
CCOC(=O)C(=O)NC1=C(C#N)C2C(N3CCCC3)CCCCN2C(=O)N1c1ccccc1 (stereo not drawn)	104.45	1	9.13	2.5
N#CC1=C(NC(=O)Cc2ccccc2Nc2c(Cl)cccc2Cl)N(c2ccccc2)C(=O)N2CCCCC(N3CCCC3)C12 (stereo not drawn)	76.71	–	–	–
O=C([O-])Cc1ccccc1Nc1c(Cl)cccc1Cl.[Na+] [DICLOFENAC SODIUM]	–	6	7.26	9
